The nature of test [1]: Inhibition of bovine NADH-ubiquinone oxidoreductase. More on the design: species or system Bos taurus. The method in brief: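 Bovine heart electron transport particles (inverted inner mitochondrial membrane vesicles, 40 µg protein) preincubated with compound 5 min at 25 °C in 50 mM phosphate pH 7.4, 250 mM sucrose. NADH added (28 µM final); activity followed as A340 loss over 3 min. IC50 from three experiments.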

The test system of the next test is MCF7. As to the kind of experiment: Cytotoxicity against human MCF7 cells after 72 hrs. Type of test: functional, cell-based. As to conditions: MCF7, 72 h. A digest of the protocol: (§1)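 Test compound added to cultured cells, 72 h incubation, then viability read by MTT (3-(4,5-dimethylthiazol-2-yl)-2,5-diphenyltetrazolium bromide) reduction. IC50 derived from eight replicates per assay.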

The nature of test [2]: Cytotoxicity against mouse Hepa1clc7 cells after 72 hrs. It is filed as functional, cell-based. The method in brief:
as §1

Molecules are shown by their SMILES. A value given as a limit tells only on which side of the number the result lay.

A word on the IC50: it is the midpoint of a concentration-inhibition curve. Read a high IC50 as lower potency. Regarding `CC1(C)C=Cc2c(ccc(C(=O)/C=C/c3ccc(O)cc3)c2O)O1`, the half-inhibitory concentration (IC50) in test [1] was 4.9 µM; in the test on MCF7, 27 µM; in test [2], 10 µM.
In the same order, the values of `COc1ccc([C@@H]2CC(=O)c3c(O)c(CC=C(C)C)c4c(c3O2)C=CC(C)(C)O4)cc1O` are 2 µM, 6.9 µM and 3.9 µM.
With `COc1ccc([C@@H]2CC(=O)c3c(O)c(CC=C(C)C)c4c(c3O2)C=CC(C)(C)O4)cc1OC`, the values for the concentration for half-maximal inhibition (IC50) (in test [1]; in the test with MCF7; in test [2]) were 2.1 µM, 6.6 µM and 8.5 µM, respectively.
Turning to `COc1cc(/C=C/c2ccc3c(c2)OC(C)(C)C=C3)cc(OC)c1OC`, the half-inhibitory concentration (IC50) turned out to be 4.9 µM in test [1], 24 µM in the test on MCF7 and 7 µM in test [2].
Taken in the same sequence, the figures for `COc1cc(/C=C/C(=O)c2ccc3c(c2O)C=CC(C)(C)O3)ccc1O` were 4.8 µM, 10 µM and 5.9 µM.
Regarding `COc1cc(/C=C/c2ccc(O)cc2)cc2c1C=CC(C)(C)O2`, the IC50 was 5.3 µM in test [1], above 30 µM in the test with MCF7 and 8.5 µM in test [2].
Taken in the same sequence, the figures for `COc1cc(/C=C/c2cc(OC)c3c(c2)OC(C)(C)C=C3)ccc1O` were 8.1 µM, above 30 µM and 13 µM.
Taken in the same sequence, the figures for `COc1cc([C@@H]2CC(=O)c3c(O)c(CC=C(C)C)c4c(c3O2)C=CC(C)(C)O4)ccc1O` were 0.68 µM, 3 µM and 3.5 µM.
Taken in the same sequence, the figures for `COc1ccc([C@@H]2CC(=O)c3cc(CC=C(C)C)c4c(c3O2)C=CC(C)(C)O4)cc1OC` were 2.6 µM, 5.7 µM and 5.1 µM.
`COc1cc(OC)c(-c2coc3c4c(ccc3c2=O)OC(C)(C)[C@@H](O)[C@H]4O)cc1OC` (relative stereo): the IC50 (in test [1]; in the test with MCF7; in test [2]) was above 30 µM throughout.
For the compound `O=c1c(-c2ccc(O)cc2)coc2cc(O)cc(O)c12` [GENISTEIN], the half-maximal inhibitory concentration (IC50) in test [1] was 35 µM; with MCF7, above 30 µM; in test [2], 11 µM.
`Oc1ccc(/C=C/c2cc(O)cc(O)c2)cc1` [RESVERATROL]: the IC50 in test [1] was 26 µM; with MCF7, above 30 µM; in test [2], 11 µM.

These data come from ChEMBL document CHEMBL1158008, “New bioactive flavonoids and stilbenes in cubé resin insecticide” (J Nat Prod, 1999).
